Experiment [1] concerns the target Delta-type opioid receptor (Mus musculus, UniProt P32300). Put plainly: Displacement of [3H]DPDPE from delta opioid receptor in mouse whole brain membranes without cerebellum. It counts as cell membranes, Membrane. Background: In a radioligand displacement assay an active substance lowers the binding of a labelled ligand.
Experiment [2] addresses T1, Kappa-type opioid receptor (Cavia porcellus, UniProt P41144). Put plainly: Displacement of [3H]U-69,593 from kappa opioid receptor in guinea pig cerebellum membranes. The class given is cell membranes, Membrane.
The target in experiment [3] is Mu-type opioid receptor (Mus musculus, UniProt P42866). Nature of the experiment: Displacement of [3H]DAMGO from mu opioid receptor in mouse whole brain membranes without cerebellum. It counts as cell membranes, Membrane.
For experiment [4], the target named is T2, Delta-type opioid receptor (Homo sapiens, UniProt P41143). Put plainly: Ratio of (-)TAN-67 EC50 to compound EC50 for human recombinant delta opioid receptor expressed in human HEK293 cells. It counts as cell-based. The method, boiled down: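 [³⁵S]GTPγS binding used purchased HEK-293 membranes carrying human recombinant delta receptor. Incubation buffer was 50 mM Tris, 1 mM EDTA, 12.5 mM MgCl₂, 100 mM NaCl and 0.5% BSA. It contained GDP, 0.1 nM [³⁵S]GTPγS and graded compound concentrations. (−)-TAN-67 served as the standard delta agonist.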

The species entered for a further experiment is Rattus norvegicus. Put plainly: Selectivity ratio of Ki for mu opioid receptor in rat cerebrum membranes to Ki for delta opioid receptor in rat cerebrum membranes. The class given is cell membranes. As to conditions: Membrane. In short, it runs like this: (§1)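 Rat cerebrum membranes; mu sites labelled with [³H]DAMGO and delta sites with [³H]DADLE, displaced by varying test concentrations. Nonspecific binding was defined with unlabeled levallorphan. Ki was derived from displacement data using the Cheng–Prusoff equation.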

A short description of experiment [5]: Selectivity ratio of Ki for kappa opioid receptor in guinea pig cerebrum membranes to Ki for delta opioid receptor in rat cerebrum membranes. The class given is cell membranes. As to conditions: Membrane.
The target of experiment [6] is T2, Delta-type opioid receptor. Put plainly: Ratio of SNC80 EC50 to compound EC50 for human recombinant delta opioid receptor expressed in human HEK293 cells. It counts as cell-based.
Experiment [7] addresses T2, Delta-type opioid receptor. Nature of the experiment: Agonist activity at human recombinant delta opioid receptor expressed in human HEK293 cells by [35S]GTPgammaS binding assay. It counts as functional, cell-based.
The target of experiment [8] is Mu-type opioid receptor (Rattus norvegicus, UniProt P33535). Nature of the experiment: Displacement of [3H]DAMGO from mu opioid receptor in rat cerebrum membranes. It counts as cell membranes, Membrane. In short, it runs like this: as §1
Experiment [9] concerns the target T1, Kappa-type opioid receptor. Put plainly: Displacement of [3H]U-69,593 from kappa opioid receptor in guinea pig cerebrum membranes. It counts as cell membranes, Membrane. The method, boiled down:
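Kappa binding used guinea pig cerebrum membranes labelled with [³H]U-69,593 and displaced by test compound. Nonspecific binding was taken with […] unlabeled U-69,593. Ki was obtained via Cheng–Prusoff.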

Experiment [10] deals with Delta-type opioid receptor (Rattus norvegicus, UniProt P33533). Put plainly: Displacement of [3H]DADLE from delta opioid receptor in rat cerebrum membranes. The class given is cell membranes, Membrane. In short, it runs like this: as §1

Molecules are shown by their SMILES.

For orientation: Ki means a dissociation constant, usually derived from enzyme kinetics or from competition with a known ligand. A word on the EC50: it is the midpoint of the concentration-response curve.

Chain of Mu-type opioid receptor (Rattus norvegicus, UniProt P33535) (P33535 whole entry): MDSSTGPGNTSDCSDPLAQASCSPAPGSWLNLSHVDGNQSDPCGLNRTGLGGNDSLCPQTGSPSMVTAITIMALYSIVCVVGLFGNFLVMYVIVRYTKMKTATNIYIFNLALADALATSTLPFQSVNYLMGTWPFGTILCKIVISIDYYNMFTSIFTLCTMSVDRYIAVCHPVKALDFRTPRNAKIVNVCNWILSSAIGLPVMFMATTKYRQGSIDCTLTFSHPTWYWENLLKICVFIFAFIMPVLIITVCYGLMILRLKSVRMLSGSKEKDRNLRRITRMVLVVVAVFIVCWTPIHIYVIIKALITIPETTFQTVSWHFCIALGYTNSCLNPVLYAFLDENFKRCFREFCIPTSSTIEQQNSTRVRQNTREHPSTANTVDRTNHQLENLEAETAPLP
T2 sequence (P41143 whole entry): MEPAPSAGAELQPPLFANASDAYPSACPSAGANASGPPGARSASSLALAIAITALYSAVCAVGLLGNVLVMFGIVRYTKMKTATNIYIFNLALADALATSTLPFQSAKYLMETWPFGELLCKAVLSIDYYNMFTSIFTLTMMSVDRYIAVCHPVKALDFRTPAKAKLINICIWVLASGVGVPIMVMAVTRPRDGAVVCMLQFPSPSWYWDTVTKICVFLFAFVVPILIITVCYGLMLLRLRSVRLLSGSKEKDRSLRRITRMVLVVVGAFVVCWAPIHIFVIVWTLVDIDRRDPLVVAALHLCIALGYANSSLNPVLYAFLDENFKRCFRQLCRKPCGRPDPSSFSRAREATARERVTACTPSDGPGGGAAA
T1 sequence (P41144 whole entry): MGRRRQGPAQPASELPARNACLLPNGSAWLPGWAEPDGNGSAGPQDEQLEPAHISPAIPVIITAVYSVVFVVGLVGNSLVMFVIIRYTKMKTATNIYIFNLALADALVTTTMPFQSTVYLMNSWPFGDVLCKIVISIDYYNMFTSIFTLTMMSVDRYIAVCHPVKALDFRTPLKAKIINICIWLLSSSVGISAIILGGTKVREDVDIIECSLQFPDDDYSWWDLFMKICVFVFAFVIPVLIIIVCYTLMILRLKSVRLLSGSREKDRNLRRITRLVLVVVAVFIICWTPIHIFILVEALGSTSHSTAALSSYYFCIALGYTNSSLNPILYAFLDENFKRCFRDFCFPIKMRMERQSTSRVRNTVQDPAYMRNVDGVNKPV
Chain of Mu-type opioid receptor (Mus musculus, UniProt P42866) (P42866 whole entry): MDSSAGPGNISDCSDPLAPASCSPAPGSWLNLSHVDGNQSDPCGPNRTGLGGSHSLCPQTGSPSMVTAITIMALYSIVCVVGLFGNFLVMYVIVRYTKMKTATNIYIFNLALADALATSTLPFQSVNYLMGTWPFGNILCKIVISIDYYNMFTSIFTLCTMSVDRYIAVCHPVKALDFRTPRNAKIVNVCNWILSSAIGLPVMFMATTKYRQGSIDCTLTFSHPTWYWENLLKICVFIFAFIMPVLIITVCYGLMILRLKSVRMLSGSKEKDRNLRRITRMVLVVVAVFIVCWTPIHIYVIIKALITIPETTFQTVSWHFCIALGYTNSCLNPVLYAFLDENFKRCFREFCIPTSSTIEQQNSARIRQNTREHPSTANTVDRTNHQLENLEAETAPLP
Chain of Delta-type opioid receptor (Mus musculus, UniProt P32300) (P32300 whole entry): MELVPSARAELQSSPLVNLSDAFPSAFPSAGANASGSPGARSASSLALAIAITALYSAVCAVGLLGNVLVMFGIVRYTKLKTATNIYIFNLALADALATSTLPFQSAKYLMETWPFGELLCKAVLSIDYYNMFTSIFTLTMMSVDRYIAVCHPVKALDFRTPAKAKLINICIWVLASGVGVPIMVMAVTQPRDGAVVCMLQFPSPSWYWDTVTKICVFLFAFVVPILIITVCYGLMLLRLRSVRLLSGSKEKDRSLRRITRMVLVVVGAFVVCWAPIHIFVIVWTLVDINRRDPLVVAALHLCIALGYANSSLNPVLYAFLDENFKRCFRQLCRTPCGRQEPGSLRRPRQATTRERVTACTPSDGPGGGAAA
Chain of Delta-type opioid receptor (Rattus norvegicus, UniProt P33533) (P33533 whole entry): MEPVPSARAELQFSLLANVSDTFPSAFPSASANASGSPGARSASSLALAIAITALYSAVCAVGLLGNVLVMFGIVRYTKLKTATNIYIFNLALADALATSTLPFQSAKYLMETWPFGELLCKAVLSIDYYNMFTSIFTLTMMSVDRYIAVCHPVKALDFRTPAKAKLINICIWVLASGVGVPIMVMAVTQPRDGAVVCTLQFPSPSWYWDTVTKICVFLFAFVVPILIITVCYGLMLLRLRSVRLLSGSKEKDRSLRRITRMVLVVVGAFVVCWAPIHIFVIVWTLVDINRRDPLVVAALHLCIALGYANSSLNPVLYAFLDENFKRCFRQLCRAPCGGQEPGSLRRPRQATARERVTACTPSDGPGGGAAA

Take `Oc1ccc2c(c1)[C@]13CCN(CC4CCC4)[C@H](C2)[C@@H]1Cc1cc2ccccc2nc1C3`: the Ki in experiment [1] amounted to 0.12 nM; in experiment [2], 1.07 nM; at Mu-type opioid receptor [3], 6.31 nM.
With `Oc1ccc2c(c1)[C@]13CCN(CC4CC4)[C@H](C2)[C@@H]1Cc1cc2ccccc2nc1C3`, the Ratio EC50 in experiment [4] and in [6] was 10 throughout. The Ratio Ki in the experiment filed under Rattus norvegicus is 4.1; in [5] it was 1.9.
For the compound `CN1CC[C@]23Cc4nc5ccccc5cc4C[C@H]2[C@H]1Cc1cccc(O)c13`, the EC50 in experiment [7] came out at 1.77 nM. Moreover, the Ki was 51.8 nM at Mu-type opioid receptor [8], 263 nM in [9] and 1 nM in [10]. In addition, the values for the Ratio Ki (in the experiment listed under Rattus norvegicus; in experiment [5]) were 51.8 and 263, respectively.
Turning to `CN1CC[C@]2(c3cccc(O)c3)Cc3nc4ccccc4cc3C[C@H]2C1`, the Ratio Ki turned out to be 197 in the experiment filed under Rattus norvegicus and 509 in experiment [5].
Regarding `Oc1ccc2c(c1)[C@]13CCN(CCc4ccccc4)[C@H](C2)[C@@H]1Cc1cc2ccccc2nc1C3`, the Ki is 4.68 nM in experiment [1], 17.9 nM in experiment [2] and 12.5 nM at Mu-type opioid receptor [3].
On to `CC(C)CN1CC[C@]23Cc4nc5ccccc5cc4C[C@H]2[C@H]1Cc1ccc(O)cc13`, for which the Ratio EC50 in experiment [4] and in experiment [6] was 10 each time. For the same compound, the Ratio Ki in the experiment listed under Rattus norvegicus is 124; in [5], 23.2.
In the case of `CN1CC[C@]23Cc4nc5ccccc5cc4C[C@H]2[C@H]1Cc1ccc(O)cc13`, the figures for the inhibition constant Ki (in experiment [1]; in [2]; at Mu-type opioid receptor [3]) were 0.29 nM, 14.3 nM and 23.2 nM, respectively. The Ratio EC50 in [4] and in experiment [6] was 10 in each case. The Ratio Ki was determined as 82.4 in the experiment listed under Rattus norvegicus and 72.9 in experiment [5].
As to `CC(C)CN1CC[C@]23Cc4nc5ccccc5cc4C[C@H]2[C@H]1Cc1cccc(O)c13`, the half-maximal effective concentration (EC50) in experiment [7] came to 2.34 nM. Moreover, the inhibition constant (Ki) at Mu-type opioid receptor [8] amounted to 323 nM; in [9], 516 nM; in experiment [10], 1.22 nM. In addition, the Ratio Ki in the experiment filed under Rattus norvegicus was found to be 265; in experiment [5] it was 423.
For the compound `Oc1ccc2c3c1O[C@H]1c4nc5ccccc5cc4C[C@H]4[C@@H](C2)N(CC2CC2)CC[C@]314`, the inhibition constant (Ki) at Mu-type opioid receptor [8] was found to be 13 nM; in experiment [9], 14.8 nM; in [10], 0.43 nM. For the same compound, the Ratio Ki in the experiment listed under Rattus norvegicus came out at 30.2; in experiment [5] it was 34.4.
As for `Oc1cccc2c1[C@]13CCN(CC4CC4)[C@H](C2)[C@@H]1Cc1cc2ccccc2nc1C3`, the EC50 in [7] worked out at 0.19 nM. For the same compound, the inhibition constant Ki amounted to 148 nM on Mu-type opioid receptor [8], 17.5 nM in experiment [9] and 0.27 nM in experiment [10]. The values for the Ratio Ki (in the experiment listed under Rattus norvegicus; in [5]) were 548 and 64.8, respectively.
For `Oc1ccc2c(c1)[C@]13CCN(CC4CCCC4)[C@H](C2)[C@@H]1Cc1cc2ccccc2nc1C3`, the Ki in experiment [1] is 0.35 nM; in experiment [2] it was 3.54 nM; on Mu-type opioid receptor [3], 20.1 nM.
With `Oc1ccc2c(c1)[C@]13CCN(Cc4ccccc4)[C@H](C2)[C@@H]1Cc1cc2ccccc2nc1C3`, the values for the Ki (in experiment [1]; in experiment [2]; on Mu-type opioid receptor [3]) were 12.4 nM, 50 nM and 76.9 nM, respectively.

Values taken from ChEMBL document CHEMBL1926591, “Synthesis of quinolinomorphinan-4-ol derivatives as δ opioid receptor agonists” (Bioorg Med Chem, 2012).
